Measured values collected from several papers.
Protocols differ between the studies behind these lines.
Target: Serine/threonine-protein kinase ULK3 (ULK3, Homo sapiens, UniProt Q6PHR2)
Sequence (Q6PHR2 1-472, as in one of the studies): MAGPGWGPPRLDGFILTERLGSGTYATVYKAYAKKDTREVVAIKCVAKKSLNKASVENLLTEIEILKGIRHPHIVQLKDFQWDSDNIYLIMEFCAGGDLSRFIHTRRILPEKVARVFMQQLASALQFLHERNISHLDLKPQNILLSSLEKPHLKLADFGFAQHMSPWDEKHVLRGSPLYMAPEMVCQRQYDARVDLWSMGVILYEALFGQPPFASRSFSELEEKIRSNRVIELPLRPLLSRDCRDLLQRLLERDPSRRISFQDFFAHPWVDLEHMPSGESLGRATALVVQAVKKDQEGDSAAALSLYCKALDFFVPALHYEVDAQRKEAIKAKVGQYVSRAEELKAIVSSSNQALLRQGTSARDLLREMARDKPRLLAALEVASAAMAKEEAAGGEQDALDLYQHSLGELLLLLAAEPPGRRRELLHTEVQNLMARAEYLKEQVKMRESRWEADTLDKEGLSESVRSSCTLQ

N[C@@H]1CCN(c2nccc(-c3cnn4ncccc34)n2)C1  remaining binding (binding; 1 µM): 100%
CN(C)c1ncnc(-c2ccc3nc(Nc4cc(CN5CCN(C(=O)CC(F)(F)F)CC5)ccn4)[nH]c3c2)c1Cl  remaining binding (cell-free assay; competition with immobilised ligand; 1 µM): 61%
CNC(=O)[C@@H]1CC[C@@H](n2c(-c3ccc4cnccc4c3)nc3ccc(C(=O)NCc4cccc(C(N)=O)c4)cc32)C1  remaining binding (binding; competition with immobilised ligand; 1 µM): 88%
Cc1cnc(Nc2ccc(C(=O)N3CCC(N4CCCC4)CC3)cc2)nc1-c1cc2ccccc2s1  remaining binding (binding; competition with immobilised ligand; 1 µM): 0.3%
FC(F)(F)Oc1cccc(-c2cnc3ccc(-c4ccncc4)nn23)c1  remaining binding (binding; competition with immobilised ligand; 5 µM): 45%
CNC(=O)Nc1ccc2c(c1)[C@@]1(CC2)OC(=O)N(CC(=O)N(Cc2ccc(F)cc2)[C@@H](C)C(F)(F)F)C1=O  remaining binding (cell-free assay; competition with immobilised ligand; 1 µM): 55%
C[C@@H]1CCN(c2nccc(-c3cnn4ncccc34)n2)C1  remaining binding (binding; 1 µM): 80%
Cn1cc(Cl)c2c(Oc3c(F)cc(Nc4cc(Cl)nc(N)n4)cc3F)ccnc21  remaining binding (cell-free assay; competition with immobilised ligand; 0.1 µM): 85%
CN(CCCC(F)(F)F)c1nccc(-c2cnn3ncccc23)n1  remaining binding (binding; 1 µM): 94%
O=C(c1ccc(Nc2ncc(Cl)c(-c3ccc(Cl)s3)n2)cc1)N1CCC(N2CCCC2)CC1  remaining binding (binding; competition with immobilised ligand; 1 µM): 0.1%
CC1CCCN1c1nccc(-c2cnn3ncccc23)n1 (centres unmarked)  remaining binding (binding; 1 µM): 100%
O=C(NCCCN1CCOCC1)c1ccc(Nc2nccc(-c3cc4ccccc4s3)n2)cc1  remaining binding (binding; competition with immobilised ligand; 1 µM): 3.2%
O=C(Nc1ccc(Oc2ccc(F)cc2)cc1)N1CCc2ncccc2[C@H]1c1ccc(F)cc1  remaining binding (cell-free assay; competition with immobilised ligand; 1 µM): 99%
c1cnn2ncc(-c3ccnc(N4CCC45COC5)n3)c2c1  remaining binding (binding; 1 µM): 64%
CCN1CCN(Cc2ccc(C(=O)Nc3ccc(C)c(Oc4ccc5c(c4)CC(=O)N5)c3)cc2C(F)(F)F)CC1  remaining binding (binding; competition with immobilised ligand; 1 µM): 100%
O=C(Nc1c[nH]nc1C(=O)NC1CCNCC1)c1cc(F)cc(F)c1  remaining binding (binding; competition with immobilised ligand; 1 µM): 100%
O=C(Nc1cccnn1)N1CC(C/C=C/c2cncc(Oc3ccc(C(F)(F)F)cn3)n2)C1  remaining binding (cell-free assay; competition with immobilised ligand; 1 µM): 82%
Nc1ncc2c(n1)-c1c([nH]c3ccc(C#CC4CC4)cc13)CCCC2  remaining binding (binding; competition with immobilised ligand; 1 µM): 86%
CN(C)c1nccc(-c2cnn3ncccc23)n1  remaining binding (binding; 1 µM): 77%
Cn1nc(C(=O)NCc2ccc(C(=O)O)cc2)cc1-c1ccc2[nH]ccc2c1  remaining binding (cell-free assay; competition with immobilised ligand; 0.1 µM): 99%
